In article PMC4696769 (Biochemistry, 2015):
Values joined by “and” are separate entries in the source; they are usually repeats but may differ in a detail not shown here. Identical values can stand only once. One block for each molecule: values may come before it.

Experiments:
P133R AKR1D1 [1] = biological target: T1, P133R AKR1D1 (Homo sapiens, UniProt P51857, P133R); assay: Steroid binding, quenching of energy transfer band of E·NADPH complex
WT AKR1D1 [2] = biological target: T2, WT AKR1D1 (Homo sapiens, UniProt P51857); assay: as above
WT AKR1D1 [3] = biological target: T2, WT AKR1D1; assay: Multiple turnover reactions, stopped-flow transient kinetics; assay type: biochemical; conditions: 10 mM potassium phosphate buffer, pH 7, 37 °C
Summary of the method: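 Multiple-turnover reactions in stopped-flow. […] Both solutions in 10 mM KPi pH 7.0 with 4% acetonitrile at 37 °C. […] At least three traces averaged, fit to a linear or burst-plus-linear equation giving pseudo-first-order kburst and […] kss.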

P133R AKR1D1 [4] = biological target: T1, P133R AKR1D1; assay: Multiple turnover reactions, stopped-flow transient kinetics; assay type: biochemical; conditions: 10 mM potassium phosphate buffer, pH 7, 37 °C
P133R AKR1D1 [5] = biological target: T1, P133R AKR1D1; assay: Cofactor binding, quenching of intrinsic protein fluorescence; conditions: pH 7.0, 37 °C
WT AKR1D1 [6] = biological target: T2, WT AKR1D1; assay: as above; conditions: pH 7.0, 37 °C
P133R AKR1D1 [7] = biological target: T1, P133R AKR1D1; assay: Ligand chase experiment of cofactor; assay type: binding
WT AKR1D1 [8] = biological target: T2, WT AKR1D1; assay: Ligand chase experiment of cofactor; assay type: binding; conditions: pH 7.0, 37 °C
P133R AKR1D1 [9] = biological target: T1, P133R AKR1D1; assay: Steady-state kinetic analysis of steroid reduction; conditions: for kcat: P133R
WT AKR1D1 [10] = biological target: T2, WT AKR1D1; assay: Steady-state kinetic analysis of steroid reduction; assay type: biochemical; conditions: for kcat: pH 7.0, 37 °C, 7.2 μM NADPH; for Ki: Ki (substrate inhibition; dissociation constant for substrate from the E-NADP+ complex)
[11] = substrate: CC(C)CCC[C@@H](C)[C@H]1CC[C@H]2[C@@H]3[C@H](O)CC4=CC(=O)CC[C@]4(C)[C@H]3CC[C@]12C; assay: purified protein, by the assay type; conditions: other: P133R, pH 7.0, 37.0 °C

T2 sequence (P51857 whole entry): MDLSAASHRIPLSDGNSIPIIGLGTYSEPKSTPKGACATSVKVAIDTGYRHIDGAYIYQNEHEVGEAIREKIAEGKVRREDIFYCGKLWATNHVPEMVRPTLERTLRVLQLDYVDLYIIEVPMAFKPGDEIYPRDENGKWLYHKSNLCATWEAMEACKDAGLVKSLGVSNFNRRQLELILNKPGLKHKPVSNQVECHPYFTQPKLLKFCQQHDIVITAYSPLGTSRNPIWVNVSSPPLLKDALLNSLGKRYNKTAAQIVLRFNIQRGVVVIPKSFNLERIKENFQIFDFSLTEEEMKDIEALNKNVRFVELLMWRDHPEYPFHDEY

Molecule: CC(C)(C)NC(=O)[C@H]1CC[C@H]2[C@@H]3CC[C@H]4NC(=O)C=C[C@]4(C)[C@H]3CC[C@]12C [finasteride]
Kd (P133R AKR1D1 [1]): 14.2 ± 1.3 µM
Kd (WT AKR1D1 [2]): 3.7 ± 0.2 µM

Molecule: C[C@]12CCC(=O)C=C1CC[C@@H]1[C@@H]2C(=O)C[C@@]2(C)[C@H]1CC[C@]2(O)C(=O)CO [cortisone]
kss (WT AKR1D1 [3]): 0.048 ± 0.001 s⁻¹
kss (P133R AKR1D1 [4]): 0.040 ± 0.001 s⁻¹
reduction in Kd versus 7α-hydroxycholest-4-en-3-one (WT AKR1D1 [2]; WT): 4 fold

Molecule: CC(C)CCC[C@@H](C)[C@H]1CC[C@H]2[C@@H]3[C@H](O)CC4=CC(=O)CC[C@]4(C)[C@H]3CC[C@]12C [7α-hydroxycholest-4-en-3-one]
kss (WT AKR1D1 [3]): 0.010 ± 0.002 s⁻¹
Kd (P133R AKR1D1 [1]): 13.6 ± 1.9 µM
Ki (P133R AKR1D1 [9]): 51 ± 27 µM
kcat WT/P133R (P133R AKR1D1 [9]; 10 mM KPi): 10
kcat WT/P133R (P133R AKR1D1 [9]; 100 mM KPi): 6.7
kcat/Km WT/P133R (fold decrease in catalytic efficiency) (P133R AKR1D1 [9]; 100 mM KPi): 13 and 13.3
kcat (P133R AKR1D1 [9]; 10 mM KPi): 0.0017 ± 0.0001 s⁻¹
kcat (P133R AKR1D1 [9]; 100 mM KPi, apparent value, enzyme not saturated with NADPH): 0.0030 ± 0.0005 s⁻¹
kss (P133R AKR1D1 [4]): 0.004 ± 0.001 s⁻¹
kcat (WT AKR1D1 [10]; 10 mM KPi): 0.017 ± 0.001 s⁻¹
kcat (WT AKR1D1 [10]; 100 mM KPi): 0.020 ± 0.002 s⁻¹
Ki (WT AKR1D1 [10]; 10 mM KPi): 55 ± 14 µM
Ki (WT AKR1D1 [10]; 100 mM KPi): 46 ± 18 µM
Kd (WT AKR1D1 [2]): 2.2 ± 0.3 µM

B1: P133R AKR1D1 (Homo sapiens; P133R) (protein)
chain: MDLSAASHRIPLSDGNSIPIIGLGTYSEPKSTPKGACATSVKVAIDTGYRHIDGAYIYQNEHEVGEAIREKIAEGKVRREDIFYCGKLWATNHVPEMVRPTLERTLRVLQLDYVDLYIIEVPMAFKPGDEIYRRDENGKWLYHKSNLCATWEAMEACKDAGLVKSLGVSNFNRRQLELILNKPGLKHKPVSNQVECHPYFTQPKLLKFCQQHDIVITAYSPLGTSRNPIWVNVSSPPLLKDALLNSLGKRYNKTAAQIVLRFNIQRGVVVIPKSFNLERIKENFQIFDFSLTEEEMKDIEALNKNVRFVELLMWRDHPEYPFHDEY
Km ([11]; 10 mM KPi): 2.4 ± 0.7 (WT/P133R 0.42) μM
Km ([11]; 100 mM KPi, apparent value): 1.0 ± 0.4 (WT/P133R 0.5) μM

The remaining lines, values ahead:

Kd (P133R AKR1D1 [5]; 10 mM KPi): 28.4 ± 1.9 µM
Kd (P133R AKR1D1 [5]; 100 mM KPi): 34.5 ± 3.8 µM
Kd (WT AKR1D1 [6]; 10 mM KPi): 24.8 ± 1.7 µM
Kd (WT AKR1D1 [6]; 100 mM KPi): 34.8 ± 3.5 µM
Molecule: NC(=O)C1=CN([C@@H]2O[C@H](COP(=O)(O)OP(=O)(O)OC[C@H]3O[C@@H](n4cnc5c(N)ncnc54)[C@H](O)[C@@H]3O)[C@@H](O)[C@H]2O)C=CC1 [NADH]

koff (rate of NADP+ release) (P133R AKR1D1 [7]; 10 mM KPi): 8.9 ± 0.2 s⁻¹
koff (rate of NADP+ release) (P133R AKR1D1 [7]; 100 mM KPi, too fast for instrument (dead time ~1.8 ms)): >50 s⁻¹
Kd (P133R AKR1D1 [5]; 10 mM KPi): 0.08 ± 0.006 µM
Kd (P133R AKR1D1 [5]; 100 mM KPi): 27.1 ± 1.3 µM
koff (rate of NADP+ release) (WT AKR1D1 [8]; 10 mM KPi): 0.164 ± 0.007 s⁻¹
koff (rate of NADP+ release) (WT AKR1D1 [8]; 100 mM KPi): 0.28 s⁻¹ and 0.276 ± 0.008 s⁻¹
Kd (WT AKR1D1 [6]; 10 mM KPi): 0.0043 ± 0.0006 µM
Kd (WT AKR1D1 [6]; 100 mM KPi): 0.237 ± 0.005 µM
Molecule: NC(=O)c1ccc[n+]([C@@H]2O[C@H](COP(=O)([O-])OP(=O)(O)OC[C@H]3O[C@@H](n4cnc5c(N)ncnc54)[C@H](OP(=O)(O)O)[C@@H]3O)[C@@H](O)[C@H]2O)c1 [NADP^+]
